# In ChEMBL document CHEMBL3232894, “Discovery of AMG 925, a FLT3 and CDK4 dual kinase inhibitor with preferential affinity for the activated state of FLT3” (J Med Chem, 2014):
# Test system: COLO 205
# Assay: Antiproliferative activity against Rb-positive human COLO205 cells assessed as incorporation of [14C]thymidine into DNA after 72 hrs by beta-plate counting analysis
# Conditions: not given
row,Compound,IC50 [µM]
1,Fc1nccc2c3cnc(Nc4ccc(N5CCNCC5)cn4)nc3n(C3CCCC3)c12,0.052
2,CC1CCC(n2c3cnccc3c3cnc(Nc4ccc(N5CCNCC5)cn4)nc32)CC1 (mixture of isomers),0.055
3,CC1(C)CCCC(n2c3cnccc3c3cnc(Nc4ccc(N5CCNCC5)cn4)nc32)C1 (stereo not drawn),0.033
4,N#Cc1nccc2c3cnc(Nc4ccc(N5CCNCC5)cn4)nc3n(C3CCCC3)c12,0.35
5,C[C@H]1CC[C@H](n2c3cnccc3c3cnc(Nc4ccc(N5CCC(N)CC5)cn4)nc32)CC1,0.005
6,CC1(C)CCC(n2c3cnccc3c3cnc(Nc4ccc(N5CCNCC5)cn4)nc32)CC1,0.028
7,c1cc2c3cnc(Nc4ccc(N5CCNCC5)cn4)nc3n(C3CCCC3)c2nn1,0.051
8,O[C@H]1CC[C@H](n2c3cnccc3c3cnc(Nc4ccc(N5CCNCC5)cn4)nc32)CC1,0.066
9,COc1nc(Nc2ncc3c4ccncc4n([C@H]4CC[C@H](C)CC4)c3n2)ccc1N1CCC2(CCC(=O)N2)CC1,0.044
10,CN(C)C1CCN(c2ccc(Nc3ncc4c5ccncc5n([C@H]5CC[C@H](C)CC5)c4n3)nc2)CC1,0.01

# Target: Cyclin-dependent kinase 1/cyclin B1 (Homo sapiens, UniProt P06493)
# Sequence (P06493 whole entry): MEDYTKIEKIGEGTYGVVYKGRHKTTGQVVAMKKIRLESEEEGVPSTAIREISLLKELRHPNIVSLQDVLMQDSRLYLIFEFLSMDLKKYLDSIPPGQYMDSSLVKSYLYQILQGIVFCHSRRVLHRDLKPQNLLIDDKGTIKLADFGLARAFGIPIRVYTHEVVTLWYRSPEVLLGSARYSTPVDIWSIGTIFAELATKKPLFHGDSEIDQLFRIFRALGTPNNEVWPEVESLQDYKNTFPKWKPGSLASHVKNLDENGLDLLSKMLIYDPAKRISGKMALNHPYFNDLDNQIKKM
# Sequence (P14635 whole entry, further chain): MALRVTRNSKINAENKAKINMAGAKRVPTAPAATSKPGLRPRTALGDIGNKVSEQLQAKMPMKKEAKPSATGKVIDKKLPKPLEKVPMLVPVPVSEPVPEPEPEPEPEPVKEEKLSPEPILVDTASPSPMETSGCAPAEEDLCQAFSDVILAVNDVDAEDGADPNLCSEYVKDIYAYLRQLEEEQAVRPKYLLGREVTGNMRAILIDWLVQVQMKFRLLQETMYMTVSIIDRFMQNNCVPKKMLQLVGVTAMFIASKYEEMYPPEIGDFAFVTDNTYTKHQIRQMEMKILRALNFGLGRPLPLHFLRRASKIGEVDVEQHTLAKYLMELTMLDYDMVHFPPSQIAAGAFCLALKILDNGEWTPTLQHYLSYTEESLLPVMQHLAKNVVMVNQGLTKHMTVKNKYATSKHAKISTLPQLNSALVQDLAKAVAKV
# Assay: Inhibition of CDK1/cyclin B (unknown origin) using histone H1 as substrate after 60 mins by scintillation counting analysis in presence of [r-33P]ATP
# Type: protein-complex assay
# Conditions: not given
row,Compound,IC50 [µM]
1,Fc1nccc2c3cnc(Nc4ccc(N5CCNCC5)cn4)nc3n(C3CCCC3)c12,7.56
2,CC1CCC(n2c3cnccc3c3cnc(Nc4ccc(N5CCNCC5)cn4)nc32)CC1 (mixture of isomers),5.2
3,CC1(C)CCCC(n2c3cnccc3c3cnc(Nc4ccc(N5CCNCC5)cn4)nc32)C1 (stereo not drawn),2.96
4,N#Cc1nccc2c3cnc(Nc4ccc(N5CCNCC5)cn4)nc3n(C3CCCC3)c12,30
5,C[C@H]1CC[C@H](n2c3cnccc3c3cnc(Nc4ccc(N5CCC(N)CC5)cn4)nc32)CC1,0.41
6,CC1(C)CCC(n2c3cnccc3c3cnc(Nc4ccc(N5CCNCC5)cn4)nc32)CC1,2.91
7,c1cc2c3cnc(Nc4ccc(N5CCNCC5)cn4)nc3n(C3CCCC3)c2nn1,4.78
8,O[C@H]1CC[C@H](n2c3cnccc3c3cnc(Nc4ccc(N5CCNCC5)cn4)nc32)CC1,3.41
9,COc1nc(Nc2ncc3c4ccncc4n([C@H]4CC[C@H](C)CC4)c3n2)ccc1N1CCC2(CCC(=O)N2)CC1,1.06
10,CN(C)C1CCN(c2ccc(Nc3ncc4c5ccncc5n([C@H]5CC[C@H](C)CC5)c4n3)nc2)CC1,3.29

# Target: T1, Receptor-type tyrosine-protein kinase FLT3 (Homo sapiens, UniProt P36888)
# T1 sequence (P36888 whole entry): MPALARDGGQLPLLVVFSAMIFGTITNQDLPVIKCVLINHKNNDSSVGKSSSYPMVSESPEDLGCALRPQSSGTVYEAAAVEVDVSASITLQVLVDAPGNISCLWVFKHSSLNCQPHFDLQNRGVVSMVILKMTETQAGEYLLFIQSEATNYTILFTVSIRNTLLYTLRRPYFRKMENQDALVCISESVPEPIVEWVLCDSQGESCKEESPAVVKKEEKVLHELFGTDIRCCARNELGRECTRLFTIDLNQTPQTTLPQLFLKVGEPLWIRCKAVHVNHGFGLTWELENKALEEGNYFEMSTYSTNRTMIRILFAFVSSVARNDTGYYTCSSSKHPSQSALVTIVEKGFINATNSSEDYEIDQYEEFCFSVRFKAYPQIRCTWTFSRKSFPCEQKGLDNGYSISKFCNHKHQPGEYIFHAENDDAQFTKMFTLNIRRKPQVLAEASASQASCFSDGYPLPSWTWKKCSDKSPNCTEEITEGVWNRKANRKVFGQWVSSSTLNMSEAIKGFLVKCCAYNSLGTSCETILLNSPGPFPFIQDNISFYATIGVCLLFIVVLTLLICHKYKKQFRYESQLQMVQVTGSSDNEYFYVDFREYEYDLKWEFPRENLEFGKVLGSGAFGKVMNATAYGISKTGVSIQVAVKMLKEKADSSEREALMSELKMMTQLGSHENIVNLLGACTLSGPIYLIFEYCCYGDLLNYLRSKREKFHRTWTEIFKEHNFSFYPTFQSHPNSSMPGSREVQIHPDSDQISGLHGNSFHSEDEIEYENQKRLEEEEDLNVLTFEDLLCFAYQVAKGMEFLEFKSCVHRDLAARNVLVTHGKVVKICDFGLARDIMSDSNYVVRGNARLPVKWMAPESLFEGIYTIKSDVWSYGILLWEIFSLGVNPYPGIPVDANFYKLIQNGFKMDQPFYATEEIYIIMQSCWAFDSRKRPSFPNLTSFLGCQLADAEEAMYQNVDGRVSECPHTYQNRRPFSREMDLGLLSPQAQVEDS
# Assay: Inhibition of GST-fused human FLT3 cytoplasmic domain (amino acids 564 to 993) using Ulight-JAK1 as substrate after 1 hr by TR-FRET assay
# Conditions: not given
row,Compound,IC50 [µM]
1,Fc1nccc2c3cnc(Nc4ccc(N5CCNCC5)cn4)nc3n(C3CCCC3)c12,0.011
2,CC1CCC(n2c3cnccc3c3cnc(Nc4ccc(N5CCNCC5)cn4)nc32)CC1 (mixture of isomers),0.002
3,CC1(C)CCCC(n2c3cnccc3c3cnc(Nc4ccc(N5CCNCC5)cn4)nc32)C1 (stereo not drawn),0.003
4,N#Cc1nccc2c3cnc(Nc4ccc(N5CCNCC5)cn4)nc3n(C3CCCC3)c12,0.046
5,C[C@H]1CC[C@H](n2c3cnccc3c3cnc(Nc4ccc(N5CCC(N)CC5)cn4)nc32)CC1,0.001
6,CC1(C)CCC(n2c3cnccc3c3cnc(Nc4ccc(N5CCNCC5)cn4)nc32)CC1,0.017
7,c1cc2c3cnc(Nc4ccc(N5CCNCC5)cn4)nc3n(C3CCCC3)c2nn1,0.095
8,O[C@H]1CC[C@H](n2c3cnccc3c3cnc(Nc4ccc(N5CCNCC5)cn4)nc32)CC1,0.005
9,COc1nc(Nc2ncc3c4ccncc4n([C@H]4CC[C@H](C)CC4)c3n2)ccc1N1CCC2(CCC(=O)N2)CC1,0.0006
10,CN(C)C1CCN(c2ccc(Nc3ncc4c5ccncc5n([C@H]5CC[C@H](C)CC5)c4n3)nc2)CC1,0.002

# Test system: not listed separately
# Assay: Oral bioavailability in rat
# Type: ADME, organism-based
# Conditions: in vivo
# Summary of the method: (§1)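 Intravenous and oral (gavage, solution) PK in rat, dog and cynomolgus monkey. The rat vehicle for both routes was water/acetate/tween at pH 4, 96/3/1 (v/v/v). Dog and monkey iv doses used 40% PG aqueous solution at pH 2, and their oral doses used 20% captisol aqueous solution.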
row,Compound,bioavailability [%]
1,COc1nc(Nc2ncc3c4ccncc4n([C@H]4CC[C@H](C)CC4)c3n2)ccc1N1CCC2(CCC(=O)N2)CC1,65
2,CN(C)C1CCN(c2ccc(Nc3ncc4c5ccncc5n([C@H]5CC[C@H](C)CC5)c4n3)nc2)CC1,44

# Target: Cyclin-dependent kinase 4/cyclin D1 (Homo sapiens, UniProt P11802)
# Sequence (P11802 whole entry): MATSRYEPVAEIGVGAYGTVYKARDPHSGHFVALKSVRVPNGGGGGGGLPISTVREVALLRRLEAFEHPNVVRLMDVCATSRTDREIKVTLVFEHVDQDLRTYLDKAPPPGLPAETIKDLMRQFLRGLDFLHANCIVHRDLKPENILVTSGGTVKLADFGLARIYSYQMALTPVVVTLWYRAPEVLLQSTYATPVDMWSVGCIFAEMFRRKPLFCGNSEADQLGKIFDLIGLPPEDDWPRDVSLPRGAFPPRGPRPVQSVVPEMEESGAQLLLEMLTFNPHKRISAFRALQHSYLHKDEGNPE
# Sequence (P24385 whole entry, further chain): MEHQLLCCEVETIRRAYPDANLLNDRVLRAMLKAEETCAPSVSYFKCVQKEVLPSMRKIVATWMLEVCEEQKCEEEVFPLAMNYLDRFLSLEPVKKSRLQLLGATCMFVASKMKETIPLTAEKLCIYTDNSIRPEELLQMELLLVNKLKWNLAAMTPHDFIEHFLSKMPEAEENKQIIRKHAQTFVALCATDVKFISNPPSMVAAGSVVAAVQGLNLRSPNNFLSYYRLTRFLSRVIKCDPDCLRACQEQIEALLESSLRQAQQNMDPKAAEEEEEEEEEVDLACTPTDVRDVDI
# Assay: Inhibition of CDK4/cyclin D1 (unknown origin) using Rb as substrate after 60 mins by scintillation counting analysis in presence of [r-33P]ATP
# Type: protein-complex assay
# Conditions: not given
row,Compound,IC50 [µM]
1,Fc1nccc2c3cnc(Nc4ccc(N5CCNCC5)cn4)nc3n(C3CCCC3)c12,0.003
2,CC1CCC(n2c3cnccc3c3cnc(Nc4ccc(N5CCNCC5)cn4)nc32)CC1 (mixture of isomers),0.001
3,CC1(C)CCCC(n2c3cnccc3c3cnc(Nc4ccc(N5CCNCC5)cn4)nc32)C1 (stereo not drawn),0.003
4,N#Cc1nccc2c3cnc(Nc4ccc(N5CCNCC5)cn4)nc3n(C3CCCC3)c12,0.027
5,C[C@H]1CC[C@H](n2c3cnccc3c3cnc(Nc4ccc(N5CCC(N)CC5)cn4)nc32)CC1,0.002
6,CC1(C)CCC(n2c3cnccc3c3cnc(Nc4ccc(N5CCNCC5)cn4)nc32)CC1,0.001
7,c1cc2c3cnc(Nc4ccc(N5CCNCC5)cn4)nc3n(C3CCCC3)c2nn1,0.051
8,O[C@H]1CC[C@H](n2c3cnccc3c3cnc(Nc4ccc(N5CCNCC5)cn4)nc32)CC1,0.003
9,COc1nc(Nc2ncc3c4ccncc4n([C@H]4CC[C@H](C)CC4)c3n2)ccc1N1CCC2(CCC(=O)N2)CC1,0.013
10,CN(C)C1CCN(c2ccc(Nc3ncc4c5ccncc5n([C@H]5CC[C@H](C)CC5)c4n3)nc2)CC1,0.002

# Target: CYP3A4 (Homo sapiens, UniProt P08684)
# Sequence (P08684 whole entry): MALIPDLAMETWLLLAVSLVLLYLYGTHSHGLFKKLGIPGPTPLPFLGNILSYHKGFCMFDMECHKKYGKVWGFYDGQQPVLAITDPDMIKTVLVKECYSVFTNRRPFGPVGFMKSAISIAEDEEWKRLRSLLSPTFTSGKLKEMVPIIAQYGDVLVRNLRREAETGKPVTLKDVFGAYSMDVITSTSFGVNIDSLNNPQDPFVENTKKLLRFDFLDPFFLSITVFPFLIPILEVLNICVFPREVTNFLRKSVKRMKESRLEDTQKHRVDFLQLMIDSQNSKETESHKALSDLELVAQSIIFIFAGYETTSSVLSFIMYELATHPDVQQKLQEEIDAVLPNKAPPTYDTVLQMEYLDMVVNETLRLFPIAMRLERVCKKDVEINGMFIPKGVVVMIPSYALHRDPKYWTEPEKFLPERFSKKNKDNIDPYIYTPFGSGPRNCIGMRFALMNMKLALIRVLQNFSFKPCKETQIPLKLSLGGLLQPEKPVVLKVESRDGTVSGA
# Assay: Inhibition of CYP3A4 (unknown origin) at 3 uM
# Type: ADME
# Conditions: not given
row,Compound,inhibition at 3 µM [%]
1,Fc1nccc2c3cnc(Nc4ccc(N5CCNCC5)cn4)nc3n(C3CCCC3)c12,< 10
2,CC1CCC(n2c3cnccc3c3cnc(Nc4ccc(N5CCNCC5)cn4)nc32)CC1 (mixture of isomers),46
3,CC1(C)CCCC(n2c3cnccc3c3cnc(Nc4ccc(N5CCNCC5)cn4)nc32)C1 (stereo not drawn),90
4,CC1(C)CCC(n2c3cnccc3c3cnc(Nc4ccc(N5CCNCC5)cn4)nc32)CC1,51
5,c1cc2c3cnc(Nc4ccc(N5CCNCC5)cn4)nc3n(C3CCCC3)c2nn1,< 10
6,O[C@H]1CC[C@H](n2c3cnccc3c3cnc(Nc4ccc(N5CCNCC5)cn4)nc32)CC1,70

# Target: Cytochrome P450 3A4 (Homo sapiens, UniProt P08684)
# Sequence (P08684 whole entry): as above
# Assay: Inhibition of CYP3A4 (unknown origin)
# Type: ADME
# Conditions: not given
row,Compound,IC50 [µM]
1,Fc1nccc2c3cnc(Nc4ccc(N5CCNCC5)cn4)nc3n(C3CCCC3)c12,> 10
2,CC1(C)CCC(n2c3cnccc3c3cnc(Nc4ccc(N5CCNCC5)cn4)nc32)CC1,9.5
3,c1cc2c3cnc(Nc4ccc(N5CCNCC5)cn4)nc3n(C3CCCC3)c2nn1,> 10

# Test system: MOLM-13
# Assay: Antiproliferative activity against human MOLM13 cells harboring FLT3 ITD mutant assessed as incorporation of [3H]thymidine into DNA after 72 hrs by beta-plate counting analysis
# Type: functional, cell-based
# Conditions: not given
row,Compound,IC50 [µM]
1,Fc1nccc2c3cnc(Nc4ccc(N5CCNCC5)cn4)nc3n(C3CCCC3)c12,0.021
2,CC1(C)CCCC(n2c3cnccc3c3cnc(Nc4ccc(N5CCNCC5)cn4)nc32)C1 (stereo not drawn),0.01
3,N#Cc1nccc2c3cnc(Nc4ccc(N5CCNCC5)cn4)nc3n(C3CCCC3)c12,0.062
4,C[C@H]1CC[C@H](n2c3cnccc3c3cnc(Nc4ccc(N5CCC(N)CC5)cn4)nc32)CC1,0.008
5,CC1(C)CCC(n2c3cnccc3c3cnc(Nc4ccc(N5CCNCC5)cn4)nc32)CC1,0.035
6,O[C@H]1CC[C@H](n2c3cnccc3c3cnc(Nc4ccc(N5CCNCC5)cn4)nc32)CC1,0.025
7,COc1nc(Nc2ncc3c4ccncc4n([C@H]4CC[C@H](C)CC4)c3n2)ccc1N1CCC2(CCC(=O)N2)CC1,0.004
8,CN(C)C1CCN(c2ccc(Nc3ncc4c5ccncc5n([C@H]5CC[C@H](C)CC5)c4n3)nc2)CC1,0.01

# Test system: not listed separately
# Assay: Antiproliferative activity against Rb-negative human MDA-MB-436 cells assessed as incorporation of [3H]thymidine into DNA after 72 hrs by beta-plate counting analysis
# Type: functional
# Conditions: not given
row,Compound,IC50 [µM]
1,Fc1nccc2c3cnc(Nc4ccc(N5CCNCC5)cn4)nc3n(C3CCCC3)c12,2.61
2,CC1CCC(n2c3cnccc3c3cnc(Nc4ccc(N5CCNCC5)cn4)nc32)CC1 (mixture of isomers),1.02
3,CC1(C)CCCC(n2c3cnccc3c3cnc(Nc4ccc(N5CCNCC5)cn4)nc32)C1 (stereo not drawn),1.62
4,N#Cc1nccc2c3cnc(Nc4ccc(N5CCNCC5)cn4)nc3n(C3CCCC3)c12,1.38
5,C[C@H]1CC[C@H](n2c3cnccc3c3cnc(Nc4ccc(N5CCC(N)CC5)cn4)nc32)CC1,1.2
6,CC1(C)CCC(n2c3cnccc3c3cnc(Nc4ccc(N5CCNCC5)cn4)nc32)CC1,2.01
7,c1cc2c3cnc(Nc4ccc(N5CCNCC5)cn4)nc3n(C3CCCC3)c2nn1,7.05
8,O[C@H]1CC[C@H](n2c3cnccc3c3cnc(Nc4ccc(N5CCNCC5)cn4)nc32)CC1,2.61
9,COc1nc(Nc2ncc3c4ccncc4n([C@H]4CC[C@H](C)CC4)c3n2)ccc1N1CCC2(CCC(=O)N2)CC1,7.5
10,CN(C)C1CCN(c2ccc(Nc3ncc4c5ccncc5n([C@H]5CC[C@H](C)CC5)c4n3)nc2)CC1,1.25

# Test system: not listed separately
# Assay: Clearance in iv dosed rat
# Type: ADME, organism-based
# Conditions: in vivo
# Summary of the method: as §1
row,Compound,clearance [mL/min/kg]
1,Fc1nccc2c3cnc(Nc4ccc(N5CCNCC5)cn4)nc3n(C3CCCC3)c12,35
2,c1cc2c3cnc(Nc4ccc(N5CCNCC5)cn4)nc3n(C3CCCC3)c2nn1,93.3
3,COc1nc(Nc2ncc3c4ccncc4n([C@H]4CC[C@H](C)CC4)c3n2)ccc1N1CCC2(CCC(=O)N2)CC1,15.2
4,CN(C)C1CCN(c2ccc(Nc3ncc4c5ccncc5n([C@H]5CC[C@H](C)CC5)c4n3)nc2)CC1,35
